Experimental data as given in ChEMBL document CHEMBL2021897, “Synthesis and SAR of 1,3-thiazolyl thiophene and pyridine derivatives as potent, orally active and S1P₃-sparing S1P₁ agonists” (Bioorg Med Chem Lett, 2012).
pEC50: −log10 of the molar value. Activity calls are given as the source filed them. The calls are words filed in the database; no cut-off is given here.

Experiments:
[1] = target: Sphingosine 1-phosphate receptor 3 (Homo sapiens, UniProt Q99500); assay: Agonist activity at human S1P3 receptor by [S35]GTPgammaS binding assay; assay type: functional
In short: (§1)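 GTPγS binding at human S1P1 and S1P3 receptors. EC50 is the mean of two experimental determinations.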

[2] = target: Sphingosine 1-phosphate receptor 1 (Homo sapiens, UniProt P21453); assay: Agonist activity at human S1P1 receptor by [S35]GTPgammaS binding assay; assay type: functional; in short: as §1
[3] = target: T1, Peroxisome proliferator-activated receptor alpha (Homo sapiens) (UniProt Q07869); assay: Agonist activity at PPARalpha; assay type: functional
T1 sequence (whole entry): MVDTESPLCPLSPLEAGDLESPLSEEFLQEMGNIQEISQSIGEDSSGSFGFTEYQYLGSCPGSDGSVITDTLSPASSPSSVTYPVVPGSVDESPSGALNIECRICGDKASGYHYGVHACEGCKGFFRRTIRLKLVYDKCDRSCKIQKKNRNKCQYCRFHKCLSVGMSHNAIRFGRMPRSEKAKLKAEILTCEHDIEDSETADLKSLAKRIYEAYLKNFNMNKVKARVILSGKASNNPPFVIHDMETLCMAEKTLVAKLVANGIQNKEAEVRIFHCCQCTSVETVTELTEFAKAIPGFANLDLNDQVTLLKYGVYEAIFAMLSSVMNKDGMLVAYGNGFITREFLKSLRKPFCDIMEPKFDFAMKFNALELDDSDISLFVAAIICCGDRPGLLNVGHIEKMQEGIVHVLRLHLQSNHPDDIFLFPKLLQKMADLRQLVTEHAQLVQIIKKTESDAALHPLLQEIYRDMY

Rattus norvegicus [4] = assay: Immunosuppressive activity in po dosed LEW rat transplanted with spleen cells of WKAH rat assessed as inhibition of enlargement of draining popliteal lymph node administered qd for 4 days; assay type: functional; details: 96 h, read-out: ID50 (the source's name)
In short: (§2)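 Spleen cells from WKAH rats were injected into the footpads of LEW rats to induce draining popliteal lymph node enlargement. Dosing was oral, once daily for four days from the day of cell injection (day 0). Lymph node weight was measured on day 4. Values are the mean of five rats; ID50 is derived from at least three doses.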

[5] = Tmax in Lewis rat at 3 mg/kg, po; assay type: ADME, organism-based; set-up: dose 3 mg/kg, route oral; details: in vivo
In short: (§3)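 Single oral dose in Lewis rats (n = 4) or cynomolgus monkeys (n = 2), with plasma parameters derived. Bioavailability was calculated against iv dosing at 1.0 mg/kg in rats (n = 2) and 0.5 mg/kg in monkeys (n = 2).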

[6] = Oral bioavailability in cynomolgus monkey at 1 mg/kg; assay type: ADME, organism-based, Macaca fascicularis; details: in vivo; in short: as §3
[7] = Clearance in Lewis rat at 1 mg/kg, iv; assay type: ADME, organism-based; set-up: dose 1 mg/kg, route intravenous; details: in vivo
In short: (§4)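 Single iv administration to Lewis rats at 1.0 mg/kg (n = 2) or cynomolgus monkeys at 0.5 mg/kg (n = 2), with clearance and volume of distribution derived.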

[8] = Stability of the compound in presence of enterobacteria from monkey feces contents under anaerobic condition at 3 to 30 uM after 24 hrs; assay type: ADME, tissue-based
In short: (§5)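 Compound solutions at 3.0 and 30 µM were exposed to anaerobic enterobacterial culture fluid from rat cecal contents or monkey feces, grown in prereduced PYF broth, with broth alone as control. Percent compound remaining was traced at 24 and 48 h.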

[9] = Volume of distribution in cynomolgus monkey at 0.5 mg/kg, iv; assay type: ADME, organism-based, Macaca fascicularis; set-up: dose 0.5 mg/kg, route intravenous; details: in vivo; in short: as §4
[10] = AUC (0 to infinity) in cynomolgus monkey at 1 mg/kg, po; assay type: ADME, organism-based, Macaca fascicularis; set-up: time infinity, dose 1 mg/kg, route oral; details: plasma; in short: as §3
[11] = Stability of the compound in presence of enterobacteria from rat cecal contents under anaerobic condition at 3 to 30 uM after 48 hrs; assay type: ADME; in short: as §5
[12] = Cmax in cynomolgus monkey at 1 mg/kg, po; assay type: ADME, organism-based, Macaca fascicularis; set-up: dose 1 mg/kg, route oral; details: in vivo; in short: as §3
[13] = Oral bioavailability in Lewis rat at 3 mg/kg; assay type: ADME, organism-based; details: in vivo; in short: as §3
[14] = AUC (0 to infinity) in Lewis rat at 3 mg/kg, po; assay type: ADME, organism-based; set-up: dose 3 mg/kg, route oral, time infinity; details: plasma; in short: as §3
[15] = Half life in Lewis rat at 3 mg/kg, po; assay type: ADME, organism-based; set-up: dose 3 mg/kg, route oral; details: in vivo; in short: as §3
[16] = Cmax in Lewis rat at 3 mg/kg, po; assay type: ADME, organism-based; set-up: dose 3 mg/kg, route oral; details: in vivo; in short: as §3
[17] = Tmax in cynomolgus monkey at 1 mg/kg, po; assay type: ADME, organism-based, Macaca fascicularis; set-up: dose 1 mg/kg, route oral; details: in vivo; in short: as §3
[18] = Clearance in cynomolgus monkey at 0.5 mg/kg, iv; assay type: ADME, organism-based, Macaca fascicularis; set-up: dose 0.5 mg/kg, route intravenous; details: in vivo; in short: as §4
[19] = Volume of distribution in Lewis rat at 1 mg/kg, iv; assay type: ADME, organism-based; set-up: dose 1 mg/kg, route intravenous; details: in vivo; in short: as §4
[20] = Half life in cynomolgus monkey at 1 mg/kg, po; assay type: ADME, organism-based, Macaca fascicularis; set-up: dose 1 mg/kg, route oral; details: in vivo; in short: as §3
[21] = Stability of the compound in presence of enterobacteria from rat cecal contents under anaerobic condition at 3 to 30 uM after 24 hrs; assay type: ADME; in short: as §5
[22] = Stability of the compound in presence of enterobacteria from monkey feces contents under anaerobic condition at 3 to 30 uM after 48 hrs; assay type: ADME, tissue-based; in short: as §5
Rattus norvegicus [23] = assay: Immunosuppressive activity in LEW rat transplanted with spleen cells of WKAH rat assessed as inhibition of enlargement of draining popliteal lymph node at 1 mg/kg, po qd for 4 days; assay type: functional; details: for inhibition in vivo at 1 mg/kg: 96 h; in short: as §2
Homo sapiens = species on record: Homo sapiens; assay: Selectivity ratio of EC50 for human S1P3 receptor to EC50 for human S1P1 receptor
Rattus norvegicus [24] = assay: Drug metabolism in po dosed rat plasma assessed as formation of 4-phenoxy benzoic acid; assay type: ADME, organism-based; details: in vivo
[25] = Oral bioavailability in cynomolgus monkey at 0.5 mg/kg; assay type: ADME, organism-based, Macaca fascicularis; details: in vivo; in short: as §3
[26] = Cmax in cynomolgus monkey at 0.5 mg/kg, po; assay type: ADME, organism-based, Macaca fascicularis; set-up: dose 0.5 mg/kg, route oral; details: in vivo; in short: as §3
[27] = AUC (0 to infinity) in cynomolgus monkey at 0.5 mg/kg, po; assay type: ADME, organism-based, Macaca fascicularis; set-up: time infinity, dose 0.5 mg/kg, route oral; details: plasma; in short: as §3
[28] = Half life in cynomolgus monkey at 0.5 mg/kg, po; assay type: ADME, organism-based, Macaca fascicularis; set-up: dose 0.5 mg/kg, route oral; details: in vivo; in short: as §3
[29] = Tmax in cynomolgus monkey at 0.5 mg/kg, po; assay type: ADME, organism-based, Macaca fascicularis; set-up: dose 0.5 mg/kg, route oral; details: in vivo; in short: as §3

Sphingosine 1-phosphate receptor 1, sequence (P21453 whole entry): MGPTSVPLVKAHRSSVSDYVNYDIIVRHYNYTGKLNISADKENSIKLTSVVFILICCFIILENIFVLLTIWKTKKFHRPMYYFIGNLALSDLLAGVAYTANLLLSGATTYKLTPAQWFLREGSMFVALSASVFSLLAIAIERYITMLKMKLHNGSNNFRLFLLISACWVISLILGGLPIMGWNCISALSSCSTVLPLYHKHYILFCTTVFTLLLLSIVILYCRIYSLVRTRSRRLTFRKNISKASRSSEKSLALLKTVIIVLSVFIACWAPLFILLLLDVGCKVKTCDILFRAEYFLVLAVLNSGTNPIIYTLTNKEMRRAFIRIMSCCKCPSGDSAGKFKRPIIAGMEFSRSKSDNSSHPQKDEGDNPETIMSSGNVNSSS
Sphingosine 1-phosphate receptor 3, sequence (Q99500 whole entry): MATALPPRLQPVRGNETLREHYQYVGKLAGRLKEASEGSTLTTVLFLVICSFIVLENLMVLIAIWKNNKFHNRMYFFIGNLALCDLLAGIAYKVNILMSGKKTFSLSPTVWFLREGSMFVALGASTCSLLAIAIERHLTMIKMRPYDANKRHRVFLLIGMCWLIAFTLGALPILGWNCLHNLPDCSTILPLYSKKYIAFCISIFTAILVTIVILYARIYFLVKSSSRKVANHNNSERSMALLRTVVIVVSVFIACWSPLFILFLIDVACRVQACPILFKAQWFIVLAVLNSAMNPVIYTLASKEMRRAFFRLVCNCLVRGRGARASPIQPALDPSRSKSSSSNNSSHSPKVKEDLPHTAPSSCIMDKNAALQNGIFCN

pEC50 [1] | pEC50 [2] | Compound | ED50 (Rattus norvegicus [4]) [mg/kg] | inhibition in vivo at 1 mg/kg (Rattus norvegicus [23]) [%] | other results
< 4.70 | 6.52 | CCc1cc(CN2CC(C(=O)O)C2)sc1-c1cnc(-c2ccc(Oc3ccccc3)cc2)o1 |  |  | 
< 4.70 | 8.00 | CCc1cc(CN2CC(C(=O)O)C2)sc1-c1ncc(-c2ccc(OC(C)C)cc2)s1 |  | 52 | 
< 4.70 | 7.66 | CCc1cc(CN2CC(C(=O)O)C2)sc1-c1cc(-c2ccc(Oc3ccccc3)cc2)on1 |  | 2 | 
< 4.70 | 8.46 | CCc1cc(CN2CC(C(=O)O)C2)sc1-c1ncc(-c2ccc(C(C)C)c(C)c2)s1 | 1.07 |  | 
< 4.70 | 7.27 | CCc1cc(CN2CC(C(=O)O)C2)sc1-c1nnc(-c2ccc(Oc3ccccc3)cc2)o1 |  |  | 
< 4.70 | 7.96 | CCc1cc(CN2CC(C(=O)O)C2)sc1-c1cnc(-c2ccc(OC(C)C)c(C)c2)s1 | 0.19 |  | 
< 4.70 | 7.82 | CCc1cc(CN2CC(C(=O)O)C2)sc1-c1cc(-c2ccc(Oc3ccccc3)cc2)no1 |  |  | inhibition (Rattus norvegicus [23]): inactive
6.40 | 8.96 | CCCc1cc(-c2cnc(-c3sc(CN4CC(C(=O)O)C4)cc3CC)s2)ccc1OC(C)C |  | 73 | 
< 4.70 |  | CCc1cc(CN2CC(C(=O)O)C2)sc1-c1noc(-c2ccc(Oc3ccccc3)cc2)n1 | 0.41 |  | Stability [8]: Unstable; Stability [11]: Unstable; Stability [21]: Unstable; Drug metabolism (Rattus norvegicus [24]): Active; Stability [22]: Unstable
< 4.70 | 7.46 | CCc1cc(CN2CC(C(=O)O)C2)sc1-c1cnc(-c2ccc(Oc3ccccc3)cc2)s1 |  | 25 | 
< 4.70 | 8.40 | CCc1cc(-c2cnc(-c3ccc(CN4CC(C(=O)O)C4)nc3CC)s2)ccc1OC(C)C | 0.49 |  | bioavailability [25]: 75.4%; Vd [9]: 1.46 L/kg; Cmax [26]: 150 ng/mL; AUC(0-inf) [27]: 3730 ng·h/mL; clearance [18]: 1.75 mL/min/kg; half-life [28]: 16.7 h; Tmax [29]: 5 h
< 4.70 | 8.89 | CCc1cc(CN2CC(C(=O)O)C2)sc1-c1ncc(-c2ccc(OC(C)C)c(C(C)C)c2)s1 | 0.53 |  | 

Continued, compound first:

Compound | pEC50 [1] | pEC50 [2] | ED50 (Rattus norvegicus [4]) [mg/kg] | inhibition in vivo at 1 mg/kg (Rattus norvegicus [23]) [%] | other results
CCc1cc(CN2CC(C(=O)O)C2)sc1-c1ncc(-c2ccc(Oc3ccccc3)cc2)o1 | < 4.70 | 7.05 |  |  | 
O=C(O)c1ccc(Oc2ccccc2)cc1 |  |  |  |  | Activity [3]: Active
CCc1cc(-c2ncc(-c3ccc(CN4CC(C(=O)O)C4)nc3CC)s2)ccc1CC(C)C | < 4.70 | 8.27 | 0.74 |  | 
CCc1cc(CN2CC(C(=O)O)C2)sc1-c1ncc(-c2ccc(OC(C)C)c(C)c2)s1 | < 4.70 | 8.47 | 0.07 |  | Tmax [5]: 5 h; bioavailability [6]: > 90%; clearance [7]: 6.72 mL/min/kg; Stability [8]: Stable; Vd [9]: 0.89 L/kg; AUC(0-inf) [10]: 8690 ng·h/mL; Stability [11]: Stable; Cmax [12]: 630 ng/mL; bioavailability [13]: 70.6%; AUC(0-inf) [14]: 5140 ng·h/mL; half-life [15]: 11.5 h; Cmax [16]: 340 ng/mL; Tmax [17]: 4 h; clearance [18]: 2 mL/min/kg; Vd [19]: 5.37 L/kg; half-life [20]: 7.2 h; Stability [21]: Stable; Stability [22]: Stable
CCc1nc(CN2CC(C(=O)O)C2)ccc1-c1cnc(-c2ccc(CC(C)C)c(C)c2)s1 | < 4.70 | 8.39 | 0.64 |  | 
CCc1cc(CN2CC(C(=O)O)C2)sc1-c1ncc(-c2ccc(OC(C)C)c(Cl)c2)s1 | < 4.70 | 8.49 |  | 54 | 
CCc1cc(CN2CC(C(=O)O)C2)sc1-c1ncc(-c2ccc(Oc3ccccc3)cc2)s1 | < 4.70 | 8.35 |  | 42 | Ratio EC50 (Homo sapiens): > 4400
CCc1cc(CN2CC(C(=O)O)C2)sc1-c1nnc(-c2ccc(Oc3ccccc3)cc2)s1 | < 4.70 | 7.60 |  |  | inhibition (Rattus norvegicus [23]): inactive
CCc1nc(CN2CC(C(=O)O)C2)ccc1-c1ncc(-c2ccc(OC(C)C)c(C)c2)s1 | < 4.70 | 8.26 |  | 39 | 
CCc1cc(CN2CC(C(=O)O)C2)sc1-c1ncc(-c2ccc(O[C@H](C)CC)c(C)c2)s1 | < 4.70 | 8.10 |  | 27 | 
CCc1nc(CN2CC(C(=O)O)C2)ccc1-c1cnc(-c2ccc(OC(C)C)c(C)c2)s1 | < 4.70 | 8.55 |  | 17 | 
CCc1cc(-c2cnc(-c3sc(CN4CC(C(=O)O)C4)cc3CC)s2)ccc1OC(C)C | < 4.70 | 8.47 | 0.16 |  | 
CCc1cc(CN2CC(C(=O)O)C2)sc1-c1ncc(-c2ccc(OC(C)C)c(F)c2)s1 | < 4.70 | 8.24 | 0.48 |  | 
CCc1cc(CN2CC(C(=O)O)C2)sc1-c1ncc(-c2ccc(O[C@@H](C)CC)c(C)c2)s1 | < 4.70 | 8.22 | 0.32 |  | 
